Laboratory results from ChEMBL document CHEMBL1153389, “Identification of novel antibacterial peptides by chemoinformatics and machine learning” (2009).

Tests used:
Type in all cases: functional
[1] = system: Escherichia coli; experiment: Antimicrobial activity against extended-spectrum beta-lactamase producing Escherichia coli 64771 after overnight incubation by broth microdilution method
Procedure, shortened: (§1)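 Modified broth microdilution. Peptides are serially diluted in 0.01% acetic acid with 0.2% BSA at 10-fold the final concentration, then added to MH medium in polypropylene plates. Bacteria from an overnight culture are added to a final (2-7) × 10^5 CFU/mL. Plates are incubated overnight at 37 °C. MIC is the lowest concentration with no visible growth.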

[2] = system: Pseudomonas aeruginosa; experiment: Antimicrobial activity against Pseudomonas aeruginosa LES400 after overnight incubation by broth microdilution method
Procedure, shortened: (§2)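 Modified broth microdilution in polypropylene 96-well plates with Mueller-Hinton (MH) medium. Bulk-synthesized peptides were serially diluted at 10-fold final strength in 0.01% acetic acid with 0.2% BSA, then added 1:10 to MH. Inoculum came from an overnight culture at a final (2-7) × 10^5 CFU/mL. Plates were incubated overnight at 37 °C. MIC was the lowest concentration with no visible growth.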

[3] = system: Klebsiella pneumoniae; experiment: Antimicrobial activity against extended-spectrum beta-lactamase-resistant Klebsiella pneumoniae 63575 after overnight incubation by broth microdilution method; procedure, shortened: as §2
[4] = system: Pseudomonas aeruginosa; experiment: Antimicrobial activity against Pseudomonas aeruginosa H1027 after overnight incubation by broth microdilution method; procedure, shortened: as §1
[5] = system: Enterococcus faecalis; experiment: Antimicrobial activity against vancomycin-resistant Enterococcus faecalis f43559 (VanB) isolate after overnight incubation by broth microdilution method; procedure, shortened: as §2
[6] = system: Enterobacter cloacae; experiment: Antimicrobial activity against class C chromosomal beta lactamase expressing Enterobacter cloacae 218R after overnight incubation by broth microdilution method; procedure, shortened: as §1
[7] = system: Enterococcus faecium; experiment: Antimicrobial activity against vancomycin-resistant Enterococcus faecium mic80(VanA) isolate after overnight incubation by broth microdilution method; procedure, shortened: as §2
[8] = system: Pseudomonas aeruginosa; experiment: Antimicrobial activity against Pseudomonas aeruginosa H1001 expressing luciferase gene assessed as ratio antimicrobial IC50 for drug to Bac2A peptide by luminescence assay
Procedure, shortened: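 Peptides are made by SPOT synthesis on cellulose, cleaved, and the spots placed in plate wells. Overnight P. aeruginosa H1001 (fliC::luxCDABE) is diluted 1:500 in 100 mM Tris-HCl pH 7.3 with 20 mM glucose and added to the wells. After 30 min, serial dilutions (8 rows) are made. Luminescence is read at 4 h. IC50 is taken from a sigmoid fit and expressed relative to Bac2A run in the same series.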

[9] = system: Staphylococcus aureus; experiment: Antimicrobial activity against methicillin-resistant Staphylococcus aureus C623 after overnight incubation by broth microdilution method; procedure, shortened: as §2
[10] = system: Enterococcus faecalis; experiment: Antimicrobial activity against vancomycin-resistant Enterococcus faecalis w6190(VanA) isolate after overnight incubation by broth microdilution method; procedure, shortened: as §2
[11] = system: Enterococcus faecalis; experiment: Antimicrobial activity against Enterococcus faecalis ATCC 29212 after overnight incubation by broth microdilution method; procedure, shortened: as §1
[12] = system: Pseudomonas aeruginosa; experiment: Antimicrobial activity against multidrug-resistant Pseudomonas aeruginosa Brazil 198 isolate after overnight incubation by broth microdilution method; procedure, shortened: as §2
[13] = system: Stenotrophomonas maltophilia; experiment: Antimicrobial activity against Pseudomonas maltophilia ATCC 13637 after overnight incubation by broth microdilution method; procedure, shortened: as §1
[14] = system: Klebsiella pneumoniae; experiment: Antimicrobial activity against extended-spectrum beta-lactamase-resistant Klebsiella pneumoniae 61962 after overnight incubation by broth microdilution method; procedure, shortened: as §2
[15] = system: Pseudomonas aeruginosa; experiment: Antimicrobial activity against Pseudomonas aeruginosa H1030 after overnight incubation by broth microdilution method; procedure, shortened: as §2
[16] = system: Pseudomonas aeruginosa; experiment: Antimicrobial activity against Pseudomonas aeruginosa H103 after overnight incubation by broth microdilution method; procedure, shortened: as §1
[17] = system: Staphylococcus aureus; experiment: Antimicrobial activity against Staphylococcus aureus ATCC 25923 after overnight incubation by broth microdilution method; procedure, shortened: as §2
[18] = system: Enterococcus faecium; experiment: Antimicrobial activity against vancomycin-resistant Enterococcus faecium t62764(VanB) isolate after overnight incubation by broth microdilution method; procedure, shortened: as §2
[19] = system: Escherichia coli; experiment: Antimicrobial activity against extended-spectrum beta-lactamase producing Escherichia coli 63103 after overnight incubation by broth microdilution method; procedure, shortened: as §1
[20] = system: Pseudomonas aeruginosa; experiment: Antimicrobial activity against multidrug-resistant Pseudomonas aeruginosa Brazil 213 isolate after overnight incubation by broth microdilution method; procedure, shortened: as §2
[21] = system: Pseudomonas aeruginosa; experiment: Antimicrobial activity against multidrug-resistant Pseudomonas aeruginosa Brazil 9 isolate after overnight incubation by broth microdilution method; procedure, shortened: as §2

Substance | MIC [1] [µM] | MIC [2] [µM] | MIC [3] [µM] | MIC [4] [µM] | MIC [5] [µM] | MIC [6] [µM] | MIC [7] [µM] | Ratio IC50 [8] | MIC [9] [µM] | MIC [10] [µM] | MIC [11] [µM] | MIC [12] [µM] | MIC [13] [µM] | MIC [14] [µM] | MIC [15] [µM] | MIC [16] [µM] | MIC [17] [µM] | MIC [18] [µM] | MIC [19] [µM] | MIC [20] [µM] | other results
H-AVWKFVKRV-OH | 120 | 240 | > 240 | 120 | > 240 | > 240 | 120 | 8.18 | 240 | > 240 | > 240 | 240 | 60 | > 240 | > 240 | 240 | 240 | 120 | 240 | – | –
H-FRRWWKWFK-OH | 6.1 | 5.9 | 24 | 1.5 | 97 | 24 | 6.1 | 0.12 | 3 | 195 | 24 | 3 | 0.8 | 97 | 24 | 1.5 | 1.5 | 6.1 | 12 | 5.9 | MIC [21]: 12 µM
H-IWWKWRRWV-OH | 6 | 12 | 12 | 6 | 48 | 6 | 6 | 0.29 | 3 | 48 | 24 | 12 | 1.5 | 96 | 48 | 6 | 3 | 3 | 24 | 48 | MIC [21]: 48 µM
H-KIWWWWRKR-OH | 5.9 | 47 | 47 | 5.9 | 94 | 94 | 5.9 | 0.13 | 5.9 | 94 | 24 | 24 | 3 | 189 | 12 | 5.9 | 5.9 | 1.5 | 12 | 47 | MIC [21]: 47 µM
H-KWKIFRRWW-OH | 12 | 12 | 97 | 3.1 | 97 | 6 | 24 | 0.16 | 3.1 | 97 | 24 | 24 | 1.5 | 194 | 48 | 12 | 3.1 | 6.1 | 24 | 48 | MIC [21]: 24 µM
H-LRWWWIKRI-OH | 13 | 25 | 50 | 6.3 | 25 | 50 | 6.3 | 0.33 | 6.3 | 50 | 13 | 25 | 3.2 | 201 | 25 | 13 | 6.3 | 1.5 | 25 | 50 | MIC [21]: 50 µM
H-RKRLKWWIY-OH | 6.3 | 50 | 50 | 6.3 | 202 | 13 | 13 | 0.18 | 6.3 | > 202 | 50 | 50 | 3.2 | > 202 | 50 | 25 | 6.3 | 3.2 | 6.3 | 50 | MIC [21]: 50 µM
H-RKWIWRWFL-OH | 1.5 | 6.1 | 3.1 | 1.5 | 24 | 3 | 3.1 | 0.15 | 3.1 | 24 | 6.1 | 3.1 | 1.5 | 3.1 | 3.1 | 6.1 | 3.1 | 3.1 | 1.5 | 6.1 | MIC [21]: 12 µM
H-RLARIVVIRVAR-OH | 24 | 95 | 192 | 12 | 48 | 24 | 12 | – | 24 | 48 | 12 | 95 | 3 | 192 | 95 | 48 | 24 | 3 | 24 | 192 | MIC [21]: 192 µM
H-RRFKFIRWW-OH | 12 | 12 | 49 | 3.1 | 49 | 12 | 6.1 | 0.24 | 6.1 | 98 | 12 | 49 | 0.8 | 98 | 49 | 6.1 | 6.1 | 6.1 | 12 | 49 | MIC [21]: 24 µM
